Results taken from ChEMBL document CHEMBL4000211, “Discovery of novel polycyclic spiro-fused carbocyclicoxindole-based anticancer agents” (Eur J Med Chem, 2017).
Activity calls are given as the source filed them. No cut-off for these calls is given here.

Legend:
HCT-116 [1] = assay: Induction of apoptosis in human HCT116 cells assessed as viable cells at 10 uM after 48 hrs by annexin V-FITC/propidium iodide staining-based flow cytometric method (reference value: 95.05%); assay type: functional; details: HCT-116, 48 h, read-out: Activity
In short: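 HCT116 cells seeded at 1×10⁶ cells/mL in 6-well plates for 24 h, then exposed to 0, 7.5, 10 or 12.5 μM for a further 24 h or 48 h. Cells washed twice in PBS, then stained with Annexin V-FITC plus PI (100 μg/mL stock) in binding buffer (10 mM HEPES, pH 7.4, 2.5 mM CaCl₂) for 30 min at room temperature in the dark. Early and late apoptotic fractions gated by flow cytometry.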

HCT-116 [2] = assay: Induction of apoptosis in human HCT116 cells assessed as cell shrinkage at 7.5 to 12.5 uM after 24 hrs by inverted microscopic method; assay type: functional, cell-based
In short: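 HCT116 at 1×10⁵/well grown 24 h, then treated 24 h (0, 7.5, 10, 12.5). Cells rinsed in PBS and fixed in 75% ethanol. Morphology was examined by inverted microscopy, then cells were stained with Hoechst 33342 for fluorescence microscopy of nuclei.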

HCT-116 [3] = assay: Induction of apoptosis in human HCT116 cells assessed as nuclear fragmentation at 7.5 to 12.5 uM after 24 hrs by Hoechst 33342 staining-based fluorescence microscopic method; assay type: functional, cell-based
In short: (§1)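 HCT116 cells (1×10⁵/well) cultured 24 h, then exposed to 0, 7.5, 10 or 12.5 μM (final) for 24 h. Rinsed in PBS, fixed in 75% ethanol and checked by inverted microscopy. Then stained with Hoechst 33342 (2 μg/mL in PBS) and scored for apoptotic nuclear morphology under fluorescence microscopy.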

HCT-116 [4] = assay: Induction of apoptosis in human HCT116 cells assessed as early apoptotic cells at 10 uM after 48 hrs by annexin V-FITC/propidium iodide staining-based flow cytometric method (reference value: 1.6%); assay type: functional
[5] = biological target: E3 ubiquitin-protein ligase Mdm2 (Homo sapiens) (UniProt Q00987); assay: Inhibition of MDM2-mediated p53 degradation in human HCT116 cells assessed as increase in MDM2 levels at 7.5 to 12.5 uM after 24 hrs by Western blot method; assay type: cell-based
Sequence of E3 ubiquitin-protein ligase Mdm2 (Homo sapiens) (Q00987 whole entry, looked up): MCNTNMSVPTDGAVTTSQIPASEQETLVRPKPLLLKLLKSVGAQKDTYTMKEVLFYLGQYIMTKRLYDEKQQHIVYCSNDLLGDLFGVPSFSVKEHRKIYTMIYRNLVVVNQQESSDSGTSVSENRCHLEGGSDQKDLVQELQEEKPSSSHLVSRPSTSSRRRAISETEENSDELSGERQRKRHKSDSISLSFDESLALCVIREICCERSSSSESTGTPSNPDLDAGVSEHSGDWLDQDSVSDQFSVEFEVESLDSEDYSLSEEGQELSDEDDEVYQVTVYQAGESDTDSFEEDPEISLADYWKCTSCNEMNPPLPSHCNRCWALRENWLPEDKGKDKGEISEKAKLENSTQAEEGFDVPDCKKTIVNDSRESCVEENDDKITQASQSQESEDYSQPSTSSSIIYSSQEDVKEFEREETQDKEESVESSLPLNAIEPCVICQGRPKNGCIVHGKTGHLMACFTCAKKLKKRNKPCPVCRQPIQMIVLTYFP
In short: (§2)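 Treated HCT116 cells lysed on ice in RIPA buffer with 1% protease inhibitor cocktail. Lysates cleared at 13000 g for 20 min at 4 °C and protein measured by BCA. Equal protein amounts run on SDS-PAGE, transferred to PVDF and probed with primary then HRP secondary antibodies. Bands detected by enhanced chemiluminescence; 24 h treatment.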

HCT-116 [6] = assay: Cell cycle arrest in human HCT116 cells assessed as accumulation at G1 phase at 7.5 uM after 48 hrs by propidium iodide staining-based flow cytometric method (reference value: 40.75%); assay type: functional
HCT-116 [7] = assay: Cell cycle arrest in human HCT116 cells assessed as accumulation at sub G1 phase at 10 uM after 24 hrs by propidium iodide staining-based flow cytometric method (reference value: 1.73%); assay type: functional
NCI-H1299 = assay: Antiproliferative activity against human NCI-H1299 cells after 48 hrs by MTT assay; assay type: functional, cell-based; details: NCI-H1299, 48 h
In short: (§3)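 Cells seeded at 3×10³/well and grown 24 h, then exposed 48 h to six final concentrations, twofold steps down from 30. MTT (5 mg/mL) was added for 2–4 h at 37 °C. Supernatant was removed, formazan dissolved in DMSO, and OD read at 570 nm. Results are given as IC50, or as percent inhibition where IC50 exceeds the top concentration. At least three runs.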

HCT-116 [8] = assay: Antiproliferative activity against human HCT116 cells after 48 hrs by MTT assay; assay type: functional, cell-based; details: HCT-116, 48 h; in short: as §3
HCT-116 [9] = assay: Cell cycle arrest in human HCT116 cells assessed as accumulation at sub G1 phase at 12.5 uM after 24 hrs by propidium iodide staining-based flow cytometric method (reference value: 1.73%); assay type: functional
NCI-H1975 = assay: Antiproliferative activity against human NCI-H1975 cells after 48 hrs by MTT assay; assay type: functional, cell-based; details: NCI-H1975, 48 h; in short: as §3
HCT-116 [10] = assay: Induction of apoptosis in human HCT116 cells assessed as early apoptotic cells at 7.5 uM after 48 hrs by annexin V-FITC/propidium iodide staining-based flow cytometric method (reference value: 1.6%); assay type: functional
A2780S = assay: Antiproliferative activity against human A2780S cells at 7.5 uM after 48 hrs by MTT assay relative to control; assay type: functional; in short: as §3
HCT-116 [11] = assay: Induction of apoptosis in human HCT116 cells assessed as reduction in cell volume at 7.5 to 12.5 uM after 24 hrs by Hoechst 33342 staining-based fluorescence microscopic method; assay type: functional; in short: as §1
HCT-116 [12] = assay: Induction of apoptosis in human HCT116 cells assessed as nuclear condensation at 7.5 to 12.5 uM after 24 hrs by Hoechst 33342 staining-based fluorescence microscopic method; assay type: functional, cell-based; in short: as §1
HCT-116 [13] = assay: Cell cycle arrest in human HCT116 cells assessed as accumulation at G2 phase at 7.5 uM after 24 hrs by propidium iodide staining-based flow cytometric method (reference value: 26.10%); assay type: functional
HCT-116 [14] = assay: Cell cycle arrest in human HCT116 cells assessed as accumulation at S phase at 10 uM after 24 hrs by propidium iodide staining-based flow cytometric method (reference value: 36.43%); assay type: functional
HCT-116 [15] = assay: Induction of apoptosis in human HCT116 cells assessed as late apoptotic cells at 12.5 uM after 24 hrs by annexin V-FITC/propidium iodide staining-based flow cytometric method (reference value: 2.77%); assay type: functional
HCT-116 [16] = assay: Cell cycle arrest in human HCT116 cells assessed as accumulation at G1 phase at 10 uM after 48 hrs by propidium iodide staining-based flow cytometric method (reference value: 40.75%); assay type: functional
HCT-116 [17] = assay: Cell cycle arrest in human HCT116 cells assessed as accumulation at S phase at 7.5 uM after 48 hrs by propidium iodide staining-based flow cytometric method (reference value: 34.83%); assay type: functional
HCT-116 [18] = assay: Cell cycle arrest in human HCT116 cells assessed as accumulation at G2 phase at 10 uM after 48 hrs by propidium iodide staining-based flow cytometric method (reference value: 31.27%); assay type: functional
BGC-823 = assay: Antiproliferative activity against human BGC823 cells after 48 hrs by MTT assay; assay type: functional, cell-based; details: BGC-823, 48 h; in short: as §3
HCT-116 [19] = assay: Induction of apoptosis in human HCT116 cells assessed as early apoptotic cells at 7.5 uM after 24 hrs by annexin V-FITC/propidium iodide staining-based flow cytometric method (reference value: 1.9%); assay type: functional
HCT-116 [20] = assay: Induction of apoptosis in human HCT116 cells assessed as increase in cleaved caspase-3 level after 24 hrs by Western blot method; assay type: functional, cell-based
In short: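 Treated HCT116 were lysed on ice in RIPA buffer with 1% protease inhibitor cocktail and spun 13000 g, 20 min, 4 °C. Protein was quantified by BCA. Equal protein was run on SDS-PAGE, blotted to PVDF, probed with primary and HRP secondary antibodies, and detected by enhanced chemiluminescence.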

[21] = biological target: E3 ubiquitin-protein ligase Mdm2 (Homo sapiens) (UniProt Q00987); assay: Inhibition of MDM2-mediated p53 degradation in human HCT116 cells assessed as increase in p53 levels at 7.5 to 12.5 uM after 24 hrs by Western blot method; assay type: cell-based; in short: as §2
HCT-116 [22] = assay: Induction of apoptosis in human HCT116 cells assessed as early apoptotic cells at 10 uM after 24 hrs by annexin V-FITC/propidium iodide staining-based flow cytometric method (reference value: 1.9%); assay type: functional

## C[C@@H]1Oc2ccc3ccccc3c2[C@@H]2[C@@H]1C=C(C=O)[C@@H](C)[C@]21C(=O)Nc2ccccc21
HCT-116 [1]
  viability at 10 µM: 61.5%
HCT-116 [2]
  Activity: Active
HCT-116 [3]
  Activity: Active
HCT-116 [4]
  Activity: 27.48%
[5]
  inhibition: Active
HCT-116 [6]
  Activity: 49.85%
HCT-116 [7]
  Activity: 15.92%
NCI-H1299
  IC50: > 30 µM
HCT-116 [8]
  IC50: 8.6 µM
HCT-116 [9]
  Activity: 37.03%
NCI-H1975
  IC50: 13.7 µM
HCT-116 [10]
  Activity: 4.18%
A2780S
  inhibition at 7.5 µM: 50 to 58.1%
HCT-116 [11]
  Activity: Active
HCT-116 [12]
  Activity: Active
HCT-116 [13]
  Activity: 28.5%
HCT-116 [14]
  Activity: 7.13%
HCT-116 [15]
  Activity: 17.98%
HCT-116 [16]
  Activity: 82.32%
HCT-116 [17]
  Activity: 23.94%
HCT-116 [18]
  Activity: 18.42%
BGC-823
  IC50: > 30 µM
HCT-116 [19]
  Activity: 3.78%
HCT-116 [20]
  Activity: Dose-dependent effect
[21]
  inhibition: Active
HCT-116 [22]
  Activity: 11.32%
